Data set [1] can be described thus: Dissociation constant, pKa of the compound. The data set is classed as physicochemical.
Data set [2] in a line: Induction of necrosis in human HeLa cells after 30 mins by resazurin assay. It counts as cell-based. Particulars: read-out: LC50. The essentials:
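HeLa cells exposed to increasing ester concentrations up to 400 µM for 30 min at 37 °C. Remaining metabolic activity then read with a resazurin-based dye. LC50 is the concentration causing 50% loss of metabolic activity.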
(In general: Alamar Blue is a resazurin reagent that responds to reducing activity.)

In data set [3] the test system is Keratinocyte. The data set can be described thus: Induction of IL-8 release in human primary epidermal keratinocytes after 6 hrs by HTRF assay. The data set is classed as functional, cell-based. In general terms: Time-resolved FRET reads energy transfer from a long-lived donor to a nearby acceptor.
For data set [4], the system named is Keratinocyte. The data set can be described thus: Induction of IL-8 release in human primary epidermal keratinocytes after 6 hrs by HTRF assay relative to ingenol mebutate. It counts as functional.
Data set [5] has as its system Keratinocyte. In words: Induction of TNFalpha release in human primary epidermal keratinocytes after 6 hrs relative to ingenol mebutate. The data set is classed as functional. The essentials:
(§1)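 Human adult log-phase primary epidermal keratinocytes subcultured at 10,000 cells/well. Incubated with titrated compound for 6 h at 37 °C in humidified 95% air/5% CO2. Secreted cytokines quantified on 4-spot cytokine plates. EC50 is the concentration giving 50% of the maximum effect of the ingenol mebutate reference. Emax is maximal response relative to that reference.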

A short description of data set [6]: Induction of oxidative burst in polymorphonuclear leukocytes (unknown origin) isolated from buffy coat at 10 uM after 40 mins by fluorescence assay relative to ingenol mebutate. The data set is classed as functional. A digest of the protocol: (§2)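 PMN isolated and purified from fresh buffy coats, then incubated 40 min at ambient temperature with titrated compound (top concentration 10 µM) premixed with hydroethidine. Respiratory burst read as fluorescence in relative light units, emission 579 nm, excitation 485 nm. EC50 and Emax are expressed relative to the maximum effect of the ingenol mebutate reference.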

Data set [7] is described as follows: Induction of oxidative burst in polymorphonuclear leukocytes (unknown origin) isolated from buffy coat after 40 mins by fluorescence assay. It counts as functional, cell-based. A digest of the protocol:
as §2

Data set [8] can be described thus: Chemical stability of the compound in aqueous buffer assessed as drug recovery after 16 hrs at pH 7.4 by HPLC analysis. It counts as physicochemical. The note with it: read-out: Drug recovery. The essentials:
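DMSO stock diluted with pre-heated (37 °C) aqueous buffer pH 7.4 to at most 30% v/v organic content, then shaken. Held in the HPLC autosampler at 37 °C, first injected within 5 min, then injected repeatedly over 16 h. Recovery taken from the fall in compound peak area, UV detection normally at 270 nm.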

In data set [9] the target is Protein kinase C delta type (Homo sapiens, UniProt Q05655). The data set can be described thus: Activation of PKCdelta (unknown origin) using phosphatidylserine […]. The note with it: read-out: EC50. The essentials:
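PKCdelta assayed in vitro by phosphorylation of a PKC peptide substrate, with 0.05 mg/mL phosphatidylserine and no diacylglycerol so stimulation could be seen. Compounds serially diluted at semilogarithmic intervals, twelve points from 10 µM. Reaction started by adding ATP.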

For data set [10], the system named is Keratinocyte. In words: Induction of TNFalpha release in human primary epidermal keratinocytes after 6 hrs. It counts as functional, cell-based. The essentials:
as §1

The test system of data set [11] is Keratinocyte. In words: Induction of IL-8 release in human primary epidermal keratinocytes after 6 hrs by HTRF assay in presence of PKC inhibitor bisindolylmaleimide 1. The data set is classed as functional, cell-based.
Data set [12] concerns Keratinocyte. The data set can be described thus: Induction of TNFalpha release in human primary epidermal keratinocytes after 6 hrs in presence of PKC inhibitor bisindolylmaleimide 1. It counts as functional, cell-based.
Data set [13] is described as follows: Induction of oxidative burst in polymorphonuclear leukocytes (unknown origin) isolated from buffy coat at 10 uM after 40 mins by fluorescence assay in presence of PKC inhibitor bisindolylmaleimide 1. The data set is classed as functional, cell-based.

Activity calls are given as the source filed them. No cut-off for these calls is given here.

Sequence of Protein kinase C delta type (Q05655 whole entry): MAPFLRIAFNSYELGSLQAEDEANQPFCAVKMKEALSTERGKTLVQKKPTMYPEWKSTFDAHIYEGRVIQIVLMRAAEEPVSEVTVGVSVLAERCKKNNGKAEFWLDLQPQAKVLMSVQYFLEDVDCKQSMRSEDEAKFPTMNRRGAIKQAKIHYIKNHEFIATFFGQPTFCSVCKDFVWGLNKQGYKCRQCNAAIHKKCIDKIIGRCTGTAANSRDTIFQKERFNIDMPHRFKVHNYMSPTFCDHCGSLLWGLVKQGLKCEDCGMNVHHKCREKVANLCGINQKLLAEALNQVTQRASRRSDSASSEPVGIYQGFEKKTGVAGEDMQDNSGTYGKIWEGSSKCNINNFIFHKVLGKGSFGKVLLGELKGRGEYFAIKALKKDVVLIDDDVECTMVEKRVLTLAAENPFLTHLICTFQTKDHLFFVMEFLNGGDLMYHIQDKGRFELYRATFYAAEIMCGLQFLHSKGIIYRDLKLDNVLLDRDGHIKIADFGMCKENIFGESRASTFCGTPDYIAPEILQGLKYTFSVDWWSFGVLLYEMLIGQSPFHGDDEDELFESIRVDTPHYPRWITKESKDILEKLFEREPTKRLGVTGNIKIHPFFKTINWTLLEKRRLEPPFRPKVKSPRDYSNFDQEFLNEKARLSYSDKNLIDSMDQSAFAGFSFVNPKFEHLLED

The term pKa denotes the pH at which an ionisable group is half protonated. Lower therefore signals a stronger acid or weaker base. In the case of `C/C=C(/C)C(=O)O`, the pKa in data set [1] came out at 4.3.

By EC50 is commonly meant the concentration giving half of the maximal effect. A word on the Emax: it is the maximal effect, on the per cent scale that the assay sets. `C/C=C(\C)C(=O)O[C@H]1C(C)=C[C@]23C(=O)[C@@H](C=C(CO)[C@@H](O)[C@]12O)[C@H]1[C@@H](C[C@H]3C)C1(C)C`: the pKa in [1] was 5.02. The CC50 at 0.5 h in data set [2] turned out to be 237000 nM. Besides, the EC50 in the data set on Keratinocyte [3] was found to be 112 nM; in data set [7] it was 7.5 nM. In addition, the results for the Emax in the data set with Keratinocyte [4] and in the data set on Keratinocyte [5] were 75% and 81%, respectively. The compound further came in with an Emax at 10 µM in data set [6] of 92%. In addition, the remaining at 16 h in [8] worked out at 45%.

On to `CO/N=C(\C(=O)O[C@H]1C(C)=C[C@]23C(=O)[C@@H](C=C(CO)[C@@H](O)[C@]12O)[C@H]1[C@@H](C[C@H]3C)C1(C)C)c1ccccc1`, for which the EC50 turned out to be 10.6 nM in [9], 147 nM with Keratinocyte [3], 1600 nM in the data set with Keratinocyte [10] and 49 nM in [7]. Besides, in data set [2], the CC50 at 0.5 h came out at 92000 nM. Besides, the Emax with Keratinocyte [4] was 54%; in the data set on Keratinocyte [5] it was 52%. In data set [6], this compound showed an Emax at 10 µM of 120%. Moreover, the remaining at 16 h in data set [8] stood at 68%.

With `CCC(CC)C(=O)O[C@H]1C(C)=C[C@]23C(=O)[C@@H](C=C(CO)[C@@H](O)[C@]12O)[C@H]1[C@@H](C[C@H]3C)C1(C)C`, the EC50 was 4.5 nM in [9], 43 nM in the data set on Keratinocyte [3], 27 nM with Keratinocyte [10] and 6.3 nM in data set [7]. In addition, the CC50 at 0.5 h in data set [2] stood at 86000 nM. For the same compound, the Emax in the data set with Keratinocyte [4] amounted to 59%; with Keratinocyte [5], 62%. In addition, the Emax at 10 µM in data set [6] came out at 109%. For the same compound, in [8], the remaining at 16 h was determined as 60%.

With `C/C=C(/C)C(=O)O[C@H]1C(C)=C[C@]23C(=O)[C@@H](C=C(CO)[C@@H](O)[C@]12O)[C@H]1[C@@H](C[C@H]3C)C1(C)C` [INGENOL MEBUTATE], the EC50 came out at 4.1 nM in data set [9], 10.3 nM in the data set with Keratinocyte [3], 11.2 nM with Keratinocyte [10] and 8.7 nM in data set [7]. Also, the outcome (in the data set with Keratinocyte [11]; with Keratinocyte [12]; in data set [13]) was inactive. Further, in data set [2], the CC50 at 0.5 h is 230000 nM. Moreover, the remaining at 16 h in data set [8] turned out to be 60%.

For the origin of these results see ChEMBL document CHEMBL2429727, “Syntheses, biological evaluation and SAR of ingenol mebutate analogues for treatment of actinic keratosis and non-melanoma skin cancer” (Bioorg Med Chem Lett, 2013).
